Legend:
Assay type in all cases: functional
[1] = test system: SK-MEL-2; test: Cytotoxicity against human SK-MEL-2 cells assessed as cell growth at 50 uM by SRB assay; conditions: read-out: Activity
[2] = test system: COLO 205; test: Cytotoxicity against human COLO205 cells assessed as cell growth at 0.05 uM by SRB assay; conditions: read-out: Activity
[3] = test system: DU-145; test: Cytotoxicity against human DU145 cells assessed as cell growth at 0.05 uM by SRB assay; conditions: read-out: Activity
Method in brief: (§1)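 Measured in the NCI-60 human tumour cell line panel using five-dose testing. Growth was recorded at each dose for each cell line, and a GI50 was derived for each line.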

[4] = test system: SK-MEL-5; test: Cytotoxicity against human SK-MEL-5 cells by SRB assay
Method in brief: (§2)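 NCI-60 panel screen; 5-dose testing giving GI50 per cell line, plus a single 10 µM one-dose test. Method details not given beyond the NCI screen.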

[5] = test system: CAKI-1; test: Cytotoxicity against human Caki1 cells assessed as cell growth at 0.5 uM by SRB assay; conditions: read-out: Activity
[6] = test system: SN12C; test: Cytotoxicity against human SN12C cells assessed as cell growth at 5 uM by SRB assay; conditions: read-out: Activity
[7] = test system: TK-10; test: Cytotoxicity against human TK10 cells assessed as cell growth at 0.005 uM by SRB assay; conditions: read-out: Activity
[8] = test system: UACC-257; test: Cytotoxicity against human UACC257 cells assessed as cell growth at 0.005 uM by SRB assay; conditions: read-out: Activity
[9] = test system: MDA-MB-231; test: Cytotoxicity against human MDA-MB-231/ATCC cells assessed as cell growth at 0.005 uM by SRB assay; conditions: read-out: Activity
[10] = test system: SNB-19; test: Cytotoxicity against human SNB19 cells assessed as cell growth at 0.5 uM by SRB assay; conditions: read-out: Activity
[11] = test system: HCT-15; test: Cytotoxicity against human HCT15 cells assessed as cell growth at 0.5 uM by SRB assay; conditions: read-out: Activity; method in brief: as §1
[12] = test system: SF-268; test: Cytotoxicity against human SF268 cells by SRB assay; method in brief: as §2
[13] = test system: BT-549; test: Cytotoxicity against human BT549 cells assessed as cell growth at 50 uM by SRB assay; conditions: read-out: Activity
[14] = test system: OVCAR-8; test: Cytotoxicity against human OVCAR8 cells assessed as cell growth at 0.005 uM by SRB assay; conditions: read-out: Activity
[15] = test system: CCRF-CEM; test: Cytotoxicity against human CCRF-CEM cells assessed as cell growth at 50 uM by SRB assay; conditions: read-out: Activity
[16] = test system: NCI-H322M; test: Cytotoxicity against human NCI-H322M cells assessed as cell growth at 0.5 uM by SRB assay; conditions: read-out: Activity
[17] = test system: SK-MEL-2; test: Cytotoxicity against human SK-MEL-2 cells by SRB assay; method in brief: as §2
[18] = test system: SK-MEL-28; test: Cytotoxicity against human SK-MEL-28 cells assessed as cell growth at 5 uM by SRB assay; conditions: read-out: Activity
[19] = test system: OVCAR-5; test: Cytotoxicity against human OVCAR5 cells assessed as cell growth at 0.5 uM by SRB assay; conditions: read-out: Activity
[20] = test system: MCF7; test: Cytotoxicity against human MCF7 cells assessed as cell growth at 0.005 uM by SRB assay; conditions: read-out: Activity
[21] = test system: SR; test: Cytotoxicity against human SR cells assessed as cell growth at 0.5 uM by SRB assay; conditions: read-out: Activity
[22] = test system: 786-0; test: Cytotoxicity against human 786-0 cells assessed as cell growth at 0.05 uM by SRB assay; conditions: read-out: Activity
[23] = test system: MDA-MB-468; test: Cytotoxicity against human MDA-MB-468 cells assessed as cell growth at 5 uM by SRB assay; conditions: read-out: Activity
[24] = test system: A498; test: Cytotoxicity against human A498 cells assessed as cell growth at 50 uM by SRB assay; conditions: read-out: Activity
[25] = test system: HOP-62; test: Cytotoxicity against human HOP62 cells assessed as cell growth at 0.05 uM by SRB assay; conditions: read-out: Activity; method in brief: as §1
[26] = test system: SW-620; test: Cytotoxicity against human SW620 cells assessed as cell growth at 0.005 uM by SRB assay; conditions: read-out: Activity
[27] = test system: COLO 205; test: Cytotoxicity against human COLO205 cells assessed as cell growth at 5 uM by SRB assay; conditions: read-out: Activity
[28] = Cytotoxicity against human NCI-ADR-RES cells assessed as cell growth at 50 uM by SRB assay; conditions: read-out: Activity
[29] = test system: UACC-62; test: Cytotoxicity against human UACC62 cells assessed as cell growth at 50 uM by SRB assay; conditions: read-out: Activity
[30] = test system: U-251; test: Cytotoxicity against human U251 cells assessed as cell growth at 50 uM by SRB assay; conditions: read-out: Activity
[31] = test system: NCI-H460; test: Cytotoxicity against human NCI-H460 cells by SRB assay; method in brief: as §2
[32] = test system: LOX IMVI; test: Cytotoxicity against human LOXIMVI cells assessed as cell growth at 0.05 uM by SRB assay; conditions: read-out: Activity
[33] = test system: DU-145; test: Cytotoxicity against human DU145 cells assessed as cell growth at 5 uM by SRB assay; conditions: read-out: Activity; method in brief: as §1
[34] = test system: SNB-19; test: Cytotoxicity against human SNB19 cells assessed as cell growth at 5 uM by SRB assay; conditions: read-out: Activity
[35] = test system: NCI-H226; test: Cytotoxicity against human NCI-H226 cells assessed as cell growth at 0.5 uM by SRB assay; conditions: read-out: Activity
[36] = test system: OVCAR-4; test: Cytotoxicity against human OVCAR4 cells assessed as cell growth at 0.005 uM by SRB assay; conditions: read-out: Activity
[37] = test system: UACC-62; test: Cytotoxicity against human UACC62 cells assessed as cell growth at 0.005 uM by SRB assay; conditions: read-out: Activity
[38] = test system: IGROV-1; test: Cytotoxicity against human IGROV1 cells assessed as cell growth at 0.005 uM by SRB assay; conditions: read-out: Activity; method in brief: as §1
[39] = test system: SF-539; test: Cytotoxicity against human SF539 cells by SRB assay; method in brief: as §2
[40] = test system: SR; test: Cytotoxicity against human SR cells assessed as cell growth at 0.05 uM by SRB assay; conditions: read-out: Activity
[41] = test system: MOLT-4; test: Cytotoxicity against human MOLT4 cells assessed as cell growth at 5 uM by SRB assay; conditions: read-out: Activity
[42] = test system: SNB-75; test: Cytotoxicity against human SNB75 cells by SRB assay; method in brief: as §2
[43] = test system: MDA-MB-435; test: Cytotoxicity against human MDA-MB-435 cells assessed as cell growth at 0.05 uM by SRB assay; conditions: read-out: Activity
[44] = read-out: LC50 (the source's name)
[45] = read-out: pLC50 (the source's name) (converted)

COc1cc([C@@H]2c3cc4c(cc3[C@@H](NC(=O)CN3CCN(CCCCCCCCCCN5CCN(CC(=O)N[C@@H]6c7cc8c(cc7[C@@H](c7cc(OC)c(O)c(OC)c7)[C@H]7C(=O)OC[C@@H]76)OCO8)CC5)CC3)[C@H]3COC(=O)[C@H]23)OCO4)cc(OC)c1O
growth at 50 µM [1]: -59%
growth at 0.05 µM [2]: 90%
growth at 0.05 µM [3]: 77%
GI50 ([4]; read-out: GI50): 5.24 µM
CC50 [4, 44]: 35.4 µM
TGI ([4]; read-out: TGI): 13.6 µM
GI50 ([4]; read-out: pGI50 (converted)): 5.25 µM
CC50 [4, 45]: 35.5 µM
TGI ([4]; read-out: pTGI (converted)): 13.5 µM
growth at 0.5 µM [5]: 81%
growth at 5 µM [6]: 3%
growth at 0.005 µM [7]: 93%
growth at 0.005 µM [8]: 96%
growth at 0.005 µM [9]: 98%
growth at 0.5 µM [10]: 42%
growth at 0.5 µM [11]: 45%
GI50 ([12]; read-out: GI50): 0.452 µM
CC50 [12, 44]: > 50 µM
TGI ([12]; read-out: TGI): 1.94 µM
GI50 ([12]; read-out: pGI50 (converted)): 0.457 µM
CC50 [12, 45]: > 50.1 µM
TGI ([12]; read-out: pTGI (converted)): 1.95 µM
growth at 50 µM [13]: -26%
growth at 0.005 µM [14]: 101%
growth at 50 µM [15]: 2%
growth at 0.5 µM [16]: 45%
GI50 ([17]; read-out: GI50): 3.96 µM
CC50 [17, 44]: 41 µM
TGI ([17]; read-out: TGI): 13.9 µM
GI50 ([17]; read-out: pGI50 (converted)): 3.98 µM
CC50 [17, 45]: 40.7 µM
TGI ([17]; read-out: pTGI (converted)): 13.8 µM
growth at 5 µM [18]: 64%
growth at 0.5 µM [19]: 63%
growth at 0.005 µM [20]: 90%
growth at 0.5 µM [21]: 33%
growth at 0.05 µM [22]: 89%
growth at 5 µM [23]: -29%
growth at 50 µM [24]: -97%
growth at 0.05 µM [25]: 48%
growth at 0.005 µM [26]: 92%
growth at 5 µM [27]: -13%
growth at 50 µM [28]: 23%
growth at 50 µM [29]: -30%
growth at 50 µM [30]: -79%
GI50 ([31]; read-out: GI50): 2.66 µM
CC50 [31, 44]: 26.9 µM
TGI ([31]; read-out: TGI): 9.82 µM
GI50 ([31]; read-out: pGI50 (converted)): 2.63 µM
CC50 [31, 45]: 26.9 µM
TGI ([31]; read-out: pTGI (converted)): 9.77 µM
growth at 0.05 µM [32]: 56%
growth at 5 µM [33]: -7%
growth at 5 µM [34]: -81%
growth at 0.5 µM [35]: 49%
growth at 0.005 µM [36]: 98%
growth at 0.005 µM [37]: 91%
growth at 0.005 µM [38]: 90%
GI50 ([39]; read-out: GI50): 0.122 µM
TGI ([39]; read-out: TGI): 0.67 µM
GI50 ([39]; read-out: pGI50 (converted)): 0.123 µM
TGI ([39]; read-out: pTGI (converted)): 0.676 µM
growth at 0.05 µM [40]: 85%
growth at 5 µM [41]: -46%
GI50 ([42]; read-out: GI50): 0.228 µM
CC50 [42, 44]: > 50 µM
TGI ([42]; read-out: TGI): 2.75 µM
GI50 ([42]; read-out: pGI50 (converted)): 0.229 µM
CC50 [42, 45]: > 50.1 µM
TGI ([42]; read-out: pTGI (converted)): 2.75 µM
growth at 0.05 µM [43]: 87%

— ChEMBL document CHEMBL3588757, “Structure-based design, synthesis and biological testing of piperazine-linked bis-epipodophyllotoxin etoposide analogs” (Bioorg Med Chem, 2015)
